UHRF1 MBD2 ctr – UHRF1 methylated DNA binding inhibitors, primary screen, counter-screen for MBD2 inhibitor project, biochemical, TR-FRET, human UHRF1, single concentration; E3 ubiquitin-protein ligase UHRF1 (Homo sapiens), Q96T88; UHRF1 binding to methylated oligo; inhibition, % at 4.4 µM; 370,000 tested, 0.75% active; AID 687016, 2013;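 note: UHRF1 SRA domain binding a hemimethylated CpG hairpin DNA probe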
TDP2 inh – human TDP2 enzyme inhibitors, primary screen, biochemical, epi absorbance, recombinant enzyme; AID 720702, 2013; 370,000 tested, 0.34% active; inhibition, % at 12.8 µM; T5PNP hydrolysis, p-nitrophenol absorbance 415 nm; Tyrosyl-DNA phosphodiesterase 2 (Homo sapiens), O95551;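 active = inhibition above the mean of all tested compounds plus 3 SD, set per campaign, cut at about 25% in these data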
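Incubation: 2 h at 37 °C; Test system: recombinant human TDP2; Quantity: enzyme 120 nM; Read-out basis: percent inhibition; Medium: 50 mM Tris-HCl pH 7.5 with Mg2+, KCl, DTT, BSA; Repeats: single replicate; Compound: 12.8 µM single point, 1% DMSO; Signal: epi absorbance; Reagent: 5 mM T5PNP chromogenic substrate; Benchmarks: no-enzyme high, DMSO-plus-enzyme low.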
LEDGF integ inh – blockers of LEDGF/p75-dependent integrase strand transfer – biochemical, TR-FRET, high throughput, primary screen; HIV-1 integrase (with human LEDGF/p75); TR-FRET IN-LEDGF/p75 DNA integration, Eu/Cy5; 370,000 tested, 0.64% active; inhibition, % at 3.7 µM; AID 743269, 2014;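 active = inhibition above the screen-wide mean plus 3 SD, cut at about 13% in these data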;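 note: signal is the Cy5 over europium emission ratio at 671 and 618 nm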
MBD2 DNA inh – inhibitors of MBD2 binding to methylated DNA, primary screen, biochemical, TR-FRET, DNA-binding domain, human | Methyl-CpG-binding domain protein 2 (Homo sapiens), Q9UBB5 | MBD2 binding to methylated oligonucleotide | inhibition, % at 4.4 µM | 370,000 tested, 0.31% active | AID 686964, 2013; in the data active = inhibition above about 13%
UHRF1 ctr MBD2 – UHRF1 methylated DNA binding inhibitors, counter-screen for MBD2 inhibitor project, biochemical, TR-FRET, human UHRF1; shares compounds with MBD2 DNA inh; UHRF1 binding to methylated oligonucleotide; inhibition, % at 4.4 µM; 1,000 tested, 25% active; AID 720530, 2013;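 note: UHRF1 SRA domain binding a labeled hemimethylated CpG hairpin DNA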
MBD2 DBD conf – inhibitors of MBD2 binding to methylated DNA, confirmation, biochemical, TR-FRET, DNA-binding domain, human; inhibition, % at 4.4 µM; TR-FRET MBD2-DBD binding to methylated oligonucleotide; shares compounds with MBD2 DNA inh; 1,000 tested, 26% active; AID 720531, 2013; in the data active = inhibition above about 14%
Numbers stand for hits; - = inactive; . = no result given. Sampled rows, rich in hits. Any-hit rate of the full collection: about 1.6%. Cut-off read from the data, not from the text of the source, unless noted: active = inhibition above about 21%; inactive = the rest.

SMILES	UHRF1 MBD2 ctr	TDP2 inh	LEDGF integ inh	MBD2 DNA inh	UHRF1 ctr MBD2	MBD2 DBD conf
Cc1ccccc1N1CCN(C(=O)CCn2nnc3ccccc32)CC1	-	-	-	-	.	.
CCOC(=O)[C@@]12CN(C(=O)OC(C)(C)C)CC=C1N(Cc1ccc(OC)cc1)C(=O)[C@H]2CC(=O)NCC1CCCCC1	-	-	-	-	.	.
O=C1ON=C(c2ccccc2)/C1=C/c1ccco1	-	-	-	-	.	.
CC(C)(C)OC(=O)NCCc1ccccc1/C=C/S(=O)(=O)NC1CCCC1	-	-	-	-	.	.
CCCCN(C(=O)c1cccc(-n2cccc2)c1)c1c(N)n(Cc2ccccc2)c(=O)[nH]c1=O	33	-	-	18	43	35
CCOC(=O)c1ccc(N2CSC3=C(C#N)C(c4ccc(OC)cc4OC)CC(=O)N3C2)cc1 (stereo not drawn)	-	-	-	-	.	.
Cc1ccc(NC(=S)N(CCCN2CCN(C)CC2)Cc2cccs2)cc1	25.2	-	-	16.3	-	-
O=C(CCN1C(=O)COc2ccccc21)NCc1cccnc1	-	-	-	-	.	.
NC(=O)C1CCN(C(=O)COc2ccc(S(=O)(=O)NC3CCCC3)cc2)CC1	-	-	-	-	.	.
COc1ccc(CCNCC(O)COc2cccc(C(C)=O)c2)cc1OC (stereo not drawn)	25	-	-	17	-	-
CCOc1ccccc1NC=C1C(=O)OC(C)(C)OC1=O	-	-	-	13	-	-
O=C(NCCN1CCOCC1)c1ccc2c(c1)N(Cc1ccccc1F)C(=O)c1ccccc1S2	-	-	-	-	.	.
CC1(C(=O)Nc2ccc3c(c2)OCO3)CCN1C(=O)CCC1CCCC1 (stereo not drawn)	-	-	-	20	-	-
COC(=O)C(=Cc1ccncc1)c1cccc2ccccc12	-	-	-	40	-	-
Cc1cc(Br)ccc1NC(=O)CNC(=O)c1cnn(C)c1	-	-	-	18.3	-	-
COC(=O)C[C@@H]1CC[C@@H](NC(=O)C2CCC2)[C@@H](CO)O1	23	-	-	21	-	-
O=C1CCCCC1Nc1ccc(Br)cc1 (stereo not drawn)	21.5	-	-	13.2	-	-
COC(=O)c1nnn(-c2nonc2N)c1CN1CCCC1	-	-	-	31.1	-	-
O=C1CCCCC1Nc1ccc(Cl)cc1 (stereo not drawn)	-	-	-	-	.	.
Cc1cccc(Nc2nc(N)c([N+](=O)[O-])c(NCCO)n2)c1	-	-	-	-	.	.
O=C1NC[C@H](CCCCN2C[C@H](Cc3ccc(O)cc3)N(CCc3ccccc3)C(=O)C2=O)N(Cc2ccccc2)C1=O	-	-	-	-	.	.
O=C(NNC(=S)NCc1ccc(Cl)cc1)c1ccc(Br)o1	-	-	-	-	.	.
CCc1cc(/C(Cc2csc(C)n2)=N/O)c(O)cc1O	-	-	-	14	-	-
Clc1ccc(OCCOc2ccc(Br)nc2Br)c(Cl)c1	-	-	-	-	.	.
COc1ccc(-c2nc3c4ccccc4ccn3c2Cc2cccc(F)c2)cc1OC	-	-	-	15	-	-
SMILES	UHRF1 MBD2 ctr	TDP2 inh	LEDGF integ inh	MBD2 DNA inh	UHRF1 ctr MBD2	MBD2 DBD conf
CCOc1ccc(-n2c(C)cc(/C=N/Nc3nc(C)cc(=O)[nH]3)c2C)cc1	-	-	-	-	.	.
CC(=O)Nc1nc(-c2ccccc2)ns1	-	-	-	13.3	-	-
COc1ccc(C(C(=O)NC2CCCC2)N(C(=O)c2ccco2)c2ccc(OC)c(OC)c2)cc1 (stereo not drawn)	-	-	-	-	.	.
Cc1cc(S(=O)(=O)NC(=O)[C@H]2O[C@@H](n3ccc(=O)[nH]c3=O)[C@H](O)[C@@H]2O)ccc1Br	-	-	-	-	.	.
Cc1cccc(C)c1OCc1cn(CC(=O)c2ccc(O)cc2)nn1	-	-	-	-	.	.
O=C(O)c1cccc(NC(=S)NC(=O)C(c2ccccc2)c2ccccc2)c1	-	-	-	14.4	-	-
C[C@H](c1ccccc1)N1C[C@@H](COCc2ccccc2)Oc2cccc(Oc3ccc(C(C)(C)C)cc3)c2S1(=O)=O	-	-	-	-	.	.
Cc1ccc(S(=O)(=O)NCC(=O)N2CCN(c3ccccn3)CC2)cc1C	-	-	-	-	.	.
COc1ccc(CC(=O)Nc2cccc(S(=O)(=O)N3CCCCC3)c2)cc1	-	-	-	39.6	-	-
Cc1cc(NS(=O)(=O)c2ccc(NC(=O)Nc3cccc(C(F)(F)F)c3)cc2)no1	-	-	-	-	.	.
Cc1ccc2sc(N(CCCN(C)C)C(=O)c3ccc(S(=O)(=O)N(C)Cc4ccccc4)cc3)nc2c1C	-	-	-	56.5	-	-
COc1ccc(C(c2nnnn2C2CCCC2)N2CCN(C(=O)c3ccco3)CC2)cc1OC (stereo not drawn)	-	-	-	-	.	.
COC(=O)N1CC(=O)N(OC)C1c1ccc(Cl)cc1Cl (stereo not drawn)	25	-	-	15	-	-
C=C(C)C(=O)Nc1cccc(C2=NOC3(C2)C[C@@H](C(N)=O)N(C(=O)CCCCC)C3)c1 (stereo partly drawn)	90	-	41	44	100	82
CC(=O)Nc1cc(-c2cccc(C(=O)N(C)C)c2)cn2c(-c3ccc(C(C)=O)cc3)cnc12	-	-	-	14.0	-	-
CO[C@@H]1[C@H](O)CC[C@]2(O)CN(c3ccccc3)[C@](C)([C@H](O)CC=C(C)C)[C@@H]12	-	-	-	-	.	.
C[C@@H]1[C@@H](O)C[C@@]2(C[C@H](O)c3cc(Cl)cc(Cl)c3O2)O[C@H]1c1ccccc1Cl	-	-	-	-	.	.
COc1ccc(CNc2ccc(C)cc2)cc1Br	-	-	-	-	.	.
CCOC(=O)CC[C@@]1(C(=O)OCC)C[C@@H](CC(=O)N2CCSCC2)C(=O)N2CCCC=C21	-	-	-	-	.	.
O=C(O)Cc1ccc(-n2cccc2)cc1	30	-	-	14	57	28
COC(=O)[C@]12C[C@H](CC(=O)NCCc3ccccc3OC)C(=O)N(CCc3ccc(OC)c(OC)c3)C1=C[C@H](C(C)(C)C)O[C@@H]2C	-	-	-	-	.	.

Assay outcomes: PubChem, The Scripps Research Institute Molecular Screening Center
